Consider one compound from PMC5456262 (Biochemistry, 2017).

One assay concerns the target N245C LacY (Escherichia coli, UniProt P02920, N245C). Briefly: NPG binding to control single-Cys mutant N245C, stopped-flow. The note with it: Figure S3.
Assay [1] addresses LacY mutant 32C/245C (I32C/N245C) reconstituted into PL (Escherichia coli, UniProt P02920, I32C/N245C). Put plainly: biochemical. In kind it is binding.
Assay [2] addresses mutant 32C/245C LacY–Nb9065 complex in PL (Escherichia coli, UniProt P02920, I32C/N245C). In kind it is binding.
Assay [3] addresses LacY control mutants I32C, H35C, or N245C. Put plainly: Galactoside. The note with it: range over three control mutants, presence or absence of Cu^2+. In kind it is binding, Escherichia coli. The method in brief:
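Purified LacY single-Cys mutants were pretreated with CuSO4 (oxidizing) or 10 mM TCEP (reducing) for 10 min at room temperature, with stopped-flow final TCEP at 2 mM. Buffer was 50 mM NaPi pH 7.5, with 0.02% DDM for detergent-solubilized protein. Protein was preincubated 5 min with NPG at varied concentrations, then mixed by stopped-flow with 15 mM TDG. Trp151→NPG FRET was read at ex 295/em 340 nm, and single-exponential fits gave koff.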

Another assay deals with WT LacY in PL. The note with it: cited from earlier work.
The target in a further assay is H35C LacY (Escherichia coli, UniProt P02920, H35C). Briefly: NPG binding to control single-Cys mutant H35C, stopped-flow. The note with it: Figure S3.
H35C LacY, sequence (P02920 whole entry H35C): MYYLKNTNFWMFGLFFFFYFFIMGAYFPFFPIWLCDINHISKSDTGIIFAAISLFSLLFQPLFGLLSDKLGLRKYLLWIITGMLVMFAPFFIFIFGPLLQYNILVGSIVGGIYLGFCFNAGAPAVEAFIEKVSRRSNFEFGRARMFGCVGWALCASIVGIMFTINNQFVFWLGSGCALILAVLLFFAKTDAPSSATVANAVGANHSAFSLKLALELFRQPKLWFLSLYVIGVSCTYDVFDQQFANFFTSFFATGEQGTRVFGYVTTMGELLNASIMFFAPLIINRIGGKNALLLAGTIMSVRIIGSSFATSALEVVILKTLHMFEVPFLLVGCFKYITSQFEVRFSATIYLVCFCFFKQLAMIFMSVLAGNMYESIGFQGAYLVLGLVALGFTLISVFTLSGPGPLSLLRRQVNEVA
Assay [4] addresses LacY mutant 35C/245C (H35C/N245C) (Escherichia coli, UniProt P02920, H35C/N245C). Put plainly: NPG binding to mutant 35C/245C solubilized in DDM, stopped-flow Trp151→NPG FRET.
In another assay the target is I32C LacY (Escherichia coli, UniProt P02920, I32C). Put plainly: NPG binding to control single-Cys mutant I32C, stopped-flow. The note with it: Figure S3.
I32C LacY, sequence (P02920 whole entry I32C): as the sequence (P02920 whole entry H35C) above, with I32C, C35H counted along it
For assay [5], the target named is LacY mutant 32C/245C (I32C/N245C) (Escherichia coli, UniProt P02920, I32C/N245C). Briefly: biochemical. In kind it is binding.
LacY mutant 32C/245C (I32C/N245C), sequence (P02920 whole entry I32C/N245C): as the sequence (P02920 whole entry H35C) above, with I32C, C35H, N245C counted along it
Setting [6] is: DDM, Cu^2+, directly measured NPG binding rates.
The mark [7] stands for this setting: Kd^app calculated = Kd(1 + kr/kf), DDM, cross-linked with Cu^2+.
[8] abbreviates: read-out: kon from two-step conformational selection fit.

Values joined by “and” are separate entries in the source; they are usually repeats but may differ in a detail not shown here. Identical values can stand only once.

LacY mutant 35C/245C (H35C/N245C), sequence (P02920 whole entry H35C/N245C): as the sequence (P02920 whole entry H35C) above, with N245C counted along it
LacY mutant 32C/245C (I32C/N245C) reconstituted into PL, sequence (P02920 whole entry I32C/N245C): as the sequence (P02920 whole entry H35C) above, with I32C, C35H, N245C counted along it
mutant 32C/245C LacY–Nb9065 complex in PL, sequence (P02920 whole entry I32C/N245C, one chain of several): as the sequence (P02920 whole entry H35C) above, with I32C, C35H, N245C counted along it
N245C LacY, sequence (P02920 whole entry N245C): as the sequence (P02920 whole entry H35C) above, with C35H, N245C counted along it

Turning to `O=[N+]([O-])c1ccc(O[C@H]2O[C@H](CO)[C@H](O)[C@H](O)[C@H]2O)cc1` [NPG, 4-nitrophenyl α-D-galactopyranoside], the “kobs (sugar binding rate measured directly)” value is 26 s⁻¹ at N245C LacY, 33 s⁻¹ at H35C LacY and 20 s⁻¹ at I32C LacY. The Kd is 7 ± 1 µM in assay [1]; 6 ± 2 µM in [2]; 3 to 17 µM in assay [3]; 11 µM on WT LacY in PL (WT LacY in PL); 91 µM in [4] (setting [7]); 68 µM in assay [5] (setting [7]). Further, the “sugar binding (NPG displacement)” value in [1] (PL, cross-linked in the presence of Cu^2+, 400 μM NPG) is “no sugar binding”. For the same compound, in [1] (PL, reducing conditions (TCEP), no Nb9065), the “kobs (NPG binding rate measured directly, independent of NPG concentration)” value is 2.2 ± 0.4 s⁻¹ and 2 s⁻¹. Further, the koff in assay [1] (read-out: koff (displacement rate)) was 24 ± 3 s⁻¹; in assay [3], 33 to 102 s⁻¹; in the assay on WT LacY in PL (WT LacY in PL), 111 s⁻¹. In addition, the values for the kon in [2] (read-out: kon from concentration dependence of binding rates measured directly), in assay [4] (setting [8]) and in assay [5] (setting [8]) were 3.7e+06 ± 200000 M⁻¹ s⁻¹, 700000 ± 160000 M⁻¹ s⁻¹ and 640000 ± 120000 M⁻¹ s⁻¹, respectively. For the same compound, the “kon estimated from displacement experiments” value in the assay with WT LacY in PL (WT LacY reconstituted into PL) is 1e+07 M⁻¹ s⁻¹. The “kobs (sugar binding rate, independent of sugar concentration)” value in the assay with WT LacY in PL (reconstituted WT LacY) is 21 s⁻¹. Moreover, the “kobs limit at high sugar concentrations” value in assay [4] (setting [6]) and in assay [5] (setting [6]) was 40 to 50 s⁻¹ each time. In assay [5] (DDM, cross-linked in the presence of Cu^2+), the “koff (rate of NPG displacement by excess TDG)” value was 9.1 ± 0.9 s⁻¹.

The term koff denotes the first-order rate constant of dissociation.
